# In PubChem BioAssay AID1793 (Vanderbilt High Throughput Screening Facility, 2009):
# Key:
# Assay in all cases: off-target binding across receptor and channel panel, profiling panel, selectivity assay for Cl- transport modulator project, biochemical, MDS panel, antagonist ancillary profile (AID 1793)
# [1] = molecular target: Voltage-dependent L-type calcium channel subunit alpha-1C (Rattus norvegicus) (UniProt P22002); conditions: MDS Pharma radioligand binding panel, % inhibition; measured here: L-type Ca channel BTZ rat; at 10 µM; stronger effect = higher value
# How it was run: (§1)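 Assay system – GPCR, ion channel, transporter off-target panel · Doses – lead compound at one single concentration, 10 µM · Read-out basis – Ancillary (off-target) activity of the lead compound per target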
# [2] = molecular target: Adenosine receptor A2a (Homo sapiens) (UniProt P29274); conditions: MDS Pharma radioligand binding panel, % inhibition; measured here: Adenosine A2 human; at 10 µM; stronger effect = higher value
# Chain of Adenosine receptor A2a (Homo sapiens) (P29274 whole entry, looked up): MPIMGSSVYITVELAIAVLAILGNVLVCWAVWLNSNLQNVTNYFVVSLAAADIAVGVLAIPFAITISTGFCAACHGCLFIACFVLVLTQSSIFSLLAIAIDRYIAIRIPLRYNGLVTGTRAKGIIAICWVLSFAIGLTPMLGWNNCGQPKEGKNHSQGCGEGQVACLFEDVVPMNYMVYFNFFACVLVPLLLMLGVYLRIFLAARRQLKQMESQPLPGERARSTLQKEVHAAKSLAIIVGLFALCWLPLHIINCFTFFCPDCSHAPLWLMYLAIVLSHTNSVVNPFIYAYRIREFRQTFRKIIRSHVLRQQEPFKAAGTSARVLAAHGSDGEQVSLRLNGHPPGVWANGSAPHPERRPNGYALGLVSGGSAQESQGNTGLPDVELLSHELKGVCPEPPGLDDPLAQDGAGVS
# How it was run: as §1
# [3] = molecular target: Alpha-1D adrenergic receptor (Homo sapiens) (UniProt P25100); conditions: MDS Pharma radioligand binding panel, % inhibition; measured here: Adrenergic a1D human; at 10 µM; stronger effect = higher value
# How it was run: as §1
# [4] = molecular target: Androgen receptor (Rattus norvegicus) (UniProt P15207); conditions: MDS Pharma radioligand binding panel, % inhibition; measured here: Androgen receptor rat; at 10 µM; stronger effect = higher value
# Chain of Androgen receptor (Rattus norvegicus) (P15207 whole entry, looked up): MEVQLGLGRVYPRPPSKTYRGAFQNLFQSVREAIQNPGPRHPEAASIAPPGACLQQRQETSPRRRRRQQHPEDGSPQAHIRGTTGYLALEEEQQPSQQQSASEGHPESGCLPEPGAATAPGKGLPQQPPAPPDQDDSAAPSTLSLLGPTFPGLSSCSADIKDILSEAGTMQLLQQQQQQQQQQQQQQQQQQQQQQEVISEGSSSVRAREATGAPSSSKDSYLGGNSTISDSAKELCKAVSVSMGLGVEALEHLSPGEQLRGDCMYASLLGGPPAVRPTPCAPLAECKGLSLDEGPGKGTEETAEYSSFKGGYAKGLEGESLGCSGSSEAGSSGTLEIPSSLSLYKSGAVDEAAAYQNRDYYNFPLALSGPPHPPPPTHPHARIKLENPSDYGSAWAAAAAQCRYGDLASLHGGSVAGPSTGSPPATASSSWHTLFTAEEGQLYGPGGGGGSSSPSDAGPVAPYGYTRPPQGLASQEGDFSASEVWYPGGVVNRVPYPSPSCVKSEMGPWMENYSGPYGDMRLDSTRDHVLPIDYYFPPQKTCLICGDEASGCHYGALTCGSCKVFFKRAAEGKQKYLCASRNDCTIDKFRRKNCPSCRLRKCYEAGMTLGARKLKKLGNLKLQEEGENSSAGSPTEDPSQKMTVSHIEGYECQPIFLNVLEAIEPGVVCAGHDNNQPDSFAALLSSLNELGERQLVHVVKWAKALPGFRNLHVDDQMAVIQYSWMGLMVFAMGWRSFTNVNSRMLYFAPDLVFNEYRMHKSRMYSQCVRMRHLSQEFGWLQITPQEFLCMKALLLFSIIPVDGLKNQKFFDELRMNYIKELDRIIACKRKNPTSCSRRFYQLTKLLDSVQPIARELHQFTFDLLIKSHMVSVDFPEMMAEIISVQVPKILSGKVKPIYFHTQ
# How it was run: as §1
# [5] = molecular target: B2 bradykinin receptor (Homo sapiens) (UniProt P30411); conditions: MDS Pharma radioligand binding panel, % inhibition; measured here: Bradykinin B2 human; at 10 µM; stronger effect = higher value
# Chain of B2 bradykinin receptor (Homo sapiens) (P30411 whole entry, looked up): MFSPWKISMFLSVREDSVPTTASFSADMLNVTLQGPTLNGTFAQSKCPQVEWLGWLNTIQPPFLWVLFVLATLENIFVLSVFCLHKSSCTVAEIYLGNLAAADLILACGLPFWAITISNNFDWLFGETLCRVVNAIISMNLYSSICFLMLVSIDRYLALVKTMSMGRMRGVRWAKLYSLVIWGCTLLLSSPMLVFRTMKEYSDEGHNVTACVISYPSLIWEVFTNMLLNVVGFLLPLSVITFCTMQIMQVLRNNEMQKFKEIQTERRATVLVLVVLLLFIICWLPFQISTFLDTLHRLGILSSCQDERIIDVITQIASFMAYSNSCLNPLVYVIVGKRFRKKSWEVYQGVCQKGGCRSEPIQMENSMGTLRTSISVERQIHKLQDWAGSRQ
# How it was run: as §1
# [6] = molecular target: Adenosine receptor A1 (Homo sapiens) (UniProt P30542); conditions: MDS Pharma radioligand binding panel, % inhibition; at 10 µM; stronger effect = higher value
# Chain of Adenosine receptor A1 (Homo sapiens) (P30542 whole entry, looked up): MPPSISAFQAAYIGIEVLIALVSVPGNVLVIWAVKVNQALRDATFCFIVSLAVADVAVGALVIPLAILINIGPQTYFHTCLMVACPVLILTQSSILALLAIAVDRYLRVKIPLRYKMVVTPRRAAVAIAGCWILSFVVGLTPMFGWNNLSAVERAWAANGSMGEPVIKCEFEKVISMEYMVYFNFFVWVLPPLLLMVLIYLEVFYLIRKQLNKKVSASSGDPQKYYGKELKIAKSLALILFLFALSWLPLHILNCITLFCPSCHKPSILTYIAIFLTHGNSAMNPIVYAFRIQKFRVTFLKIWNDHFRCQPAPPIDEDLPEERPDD
# How it was run: as §1
# [7] = molecular target: Alpha-1B adrenergic receptor (Rattus norvegicus) (UniProt P15823); conditions: MDS Pharma radioligand binding panel, % inhibition; measured here: Adrenergic a1B rat; at 10 µM; stronger effect = higher value
# Chain of Alpha-1B adrenergic receptor (Rattus norvegicus) (P15823 whole entry, looked up): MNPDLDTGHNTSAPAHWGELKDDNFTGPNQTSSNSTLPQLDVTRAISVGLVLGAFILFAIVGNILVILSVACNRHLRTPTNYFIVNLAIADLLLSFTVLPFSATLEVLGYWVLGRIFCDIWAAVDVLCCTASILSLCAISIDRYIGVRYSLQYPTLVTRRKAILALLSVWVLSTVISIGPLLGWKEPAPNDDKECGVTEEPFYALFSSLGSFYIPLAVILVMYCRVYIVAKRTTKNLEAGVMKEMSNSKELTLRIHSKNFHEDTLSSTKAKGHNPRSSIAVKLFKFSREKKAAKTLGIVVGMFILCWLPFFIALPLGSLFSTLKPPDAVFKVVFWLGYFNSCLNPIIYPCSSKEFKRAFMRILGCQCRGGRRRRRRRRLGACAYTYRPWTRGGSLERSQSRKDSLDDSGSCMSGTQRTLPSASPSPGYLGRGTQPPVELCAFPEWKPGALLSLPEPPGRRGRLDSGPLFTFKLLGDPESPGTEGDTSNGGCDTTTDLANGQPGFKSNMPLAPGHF
# How it was run: as §1
# [8] = molecular target: Alpha-2A adrenergic receptor (Homo sapiens) (UniProt P08913); conditions: MDS Pharma radioligand binding panel, % inhibition; measured here: Adrenergic a2A human; at 10 µM; stronger effect = higher value
# Chain of Alpha-2A adrenergic receptor (Homo sapiens) (P08913 whole entry, looked up): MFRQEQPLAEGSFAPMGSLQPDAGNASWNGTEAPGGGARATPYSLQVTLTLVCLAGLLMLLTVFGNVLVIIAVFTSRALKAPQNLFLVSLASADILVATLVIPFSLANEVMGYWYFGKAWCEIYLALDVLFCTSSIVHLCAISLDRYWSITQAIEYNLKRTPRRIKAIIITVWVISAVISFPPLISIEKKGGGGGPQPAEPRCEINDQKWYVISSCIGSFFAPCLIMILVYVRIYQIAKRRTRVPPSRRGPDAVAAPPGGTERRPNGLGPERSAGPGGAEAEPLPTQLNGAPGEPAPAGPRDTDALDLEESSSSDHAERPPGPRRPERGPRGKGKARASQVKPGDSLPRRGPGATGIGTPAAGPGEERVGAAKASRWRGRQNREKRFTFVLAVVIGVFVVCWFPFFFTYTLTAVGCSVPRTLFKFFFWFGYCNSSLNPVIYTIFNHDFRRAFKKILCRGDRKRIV
# How it was run: as §1
# [9] = molecular target: Beta-1 adrenergic receptor (Homo sapiens) (UniProt P08588); conditions: MDS Pharma radioligand binding panel, % inhibition; measured here: Adrenergic b1 human; at 10 µM; stronger effect = higher value
# How it was run: as §1
# [10] = molecular target: Beta-2 adrenergic receptor (Homo sapiens) (UniProt P07550); conditions: MDS Pharma radioligand binding panel, % inhibition; measured here: Adrenergic b2 human; at 10 µM; stronger effect = higher value
# Chain of Beta-2 adrenergic receptor (Homo sapiens) (P07550 whole entry, looked up): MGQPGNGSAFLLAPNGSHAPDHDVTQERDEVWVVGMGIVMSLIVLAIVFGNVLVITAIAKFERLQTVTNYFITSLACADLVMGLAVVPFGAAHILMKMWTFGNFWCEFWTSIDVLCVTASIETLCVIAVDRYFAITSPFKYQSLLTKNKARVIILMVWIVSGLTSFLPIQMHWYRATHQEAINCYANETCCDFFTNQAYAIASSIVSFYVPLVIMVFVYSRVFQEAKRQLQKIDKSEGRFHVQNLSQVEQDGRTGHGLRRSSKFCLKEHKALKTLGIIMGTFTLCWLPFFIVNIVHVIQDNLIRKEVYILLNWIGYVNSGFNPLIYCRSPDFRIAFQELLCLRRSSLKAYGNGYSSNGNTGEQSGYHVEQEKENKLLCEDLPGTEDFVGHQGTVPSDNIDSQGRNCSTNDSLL
# How it was run: as §1
# [11] = molecular target: B1 bradykinin receptor (Homo sapiens) (UniProt P46663); conditions: MDS Pharma radioligand binding panel, % inhibition; measured here: Bradykinin B1 human; at 10 µM; stronger effect = higher value
# Chain of B1 bradykinin receptor (Homo sapiens) (P46663 whole entry, looked up): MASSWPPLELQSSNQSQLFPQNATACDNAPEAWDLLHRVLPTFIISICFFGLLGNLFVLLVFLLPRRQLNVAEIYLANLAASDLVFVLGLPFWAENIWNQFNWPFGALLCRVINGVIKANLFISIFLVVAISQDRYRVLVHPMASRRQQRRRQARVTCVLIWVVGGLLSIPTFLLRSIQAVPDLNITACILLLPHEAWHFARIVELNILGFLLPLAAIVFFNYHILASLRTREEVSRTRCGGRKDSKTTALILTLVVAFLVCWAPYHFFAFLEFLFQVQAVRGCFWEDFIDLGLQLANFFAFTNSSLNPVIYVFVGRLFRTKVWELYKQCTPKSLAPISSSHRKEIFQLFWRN
# How it was run: as §1
# [12] = molecular target: Alpha-1A adrenergic receptor (Rattus norvegicus) (UniProt P43140); conditions: MDS Pharma radioligand binding panel, % inhibition; measured here: Adrenergic a1A rat; at 10 µM; stronger effect = higher value
# Chain of Alpha-1A adrenergic receptor (Rattus norvegicus) (P43140 whole entry, looked up): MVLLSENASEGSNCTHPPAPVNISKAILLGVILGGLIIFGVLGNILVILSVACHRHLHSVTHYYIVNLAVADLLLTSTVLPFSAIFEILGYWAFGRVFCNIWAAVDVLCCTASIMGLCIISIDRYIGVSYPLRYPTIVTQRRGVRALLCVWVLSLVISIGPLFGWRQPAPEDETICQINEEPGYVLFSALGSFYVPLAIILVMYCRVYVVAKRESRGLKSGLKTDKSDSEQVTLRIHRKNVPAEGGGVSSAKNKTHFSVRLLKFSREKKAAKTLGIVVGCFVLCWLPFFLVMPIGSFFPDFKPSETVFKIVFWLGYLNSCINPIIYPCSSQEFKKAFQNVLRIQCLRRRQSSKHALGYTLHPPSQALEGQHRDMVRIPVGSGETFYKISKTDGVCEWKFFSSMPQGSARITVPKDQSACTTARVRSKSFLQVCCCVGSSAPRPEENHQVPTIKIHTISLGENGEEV
# How it was run: as §1
# [13] = molecular target: Adenosine receptor A3 (Homo sapiens) (UniProt P0DMS8); conditions: MDS Pharma radioligand binding panel, % inhibition; measured here: Adenosine A3 human; at 10 µM; stronger effect = higher value
# Chain of Adenosine receptor A3 (Homo sapiens) (P0DMS8 whole entry, looked up): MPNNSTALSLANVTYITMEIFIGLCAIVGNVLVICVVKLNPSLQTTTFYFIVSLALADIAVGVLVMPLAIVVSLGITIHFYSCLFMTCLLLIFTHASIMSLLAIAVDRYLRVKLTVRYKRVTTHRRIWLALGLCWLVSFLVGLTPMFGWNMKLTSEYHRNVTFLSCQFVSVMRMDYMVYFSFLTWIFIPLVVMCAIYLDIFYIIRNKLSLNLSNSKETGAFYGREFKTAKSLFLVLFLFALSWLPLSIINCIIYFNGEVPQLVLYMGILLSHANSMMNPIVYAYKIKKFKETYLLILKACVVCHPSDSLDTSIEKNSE
# How it was run: as §1
smiles,measurement,setting,value
Cc1csc(N(C)C(=O)CSc2ccc(-c3ccccc3)nn2)n1,inhibition,[1],10%
same,inhibition,[2],38%
same,inhibition,[3],16%
same,inhibition,[4],4%
same,inhibition,[5],2%
same,inhibition,[6],31%
same,inhibition,[7],3%
same,inhibition,[8],-7%
same,inhibition,[9],10%
same,inhibition,[10],9%
same,inhibition,[11],6%
same,inhibition,[12],33%
same,inhibition,[13],38%
